PvdQ inh = blocks Pseudomonas aeruginosa PvdQ acylase activity. purified PvdQ acylase, fluorescence plate reader. inhibition, % at 10 µM. actives 0.063% (n = 340,000). AID 488965; in the data active = inhibition above about 30%, passing the limit was not always enough;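 also: 0% = vehicle neutral wells and 100% = reference inhibitor wells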
UPR XBP1 act = adaptive UPR (XBP1) activation; CHO-XBP1 luciferase reporter, IRE1-XBP1 UPR activation, luminescence; percent of tunicamycin response, DMSO as zero; activation, % at 20 µM; actives 0.33% (n = 330,000); AID 463104;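 active = versus positive control, 20 µM dose yields 30% or more activation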;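 also: 100% = tunicamycin at 10 µg/mL and 0% = DMSO only wells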
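Test system: CHO-XBP1 luciferase reporter cells | Buffer or medium: Serum-containing F12 medium, 10% FBS | Schedule: 6 h compound exposure at 37 °C, 5% CO2 | Detection: Steady-Glo luciferase glow luminescence, 10 min after reagent addition | Read-out basis: Activation, % of tunicamycin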
UPR CHOP act = activators of apoptotic arm of unfolded protein response (CHOP). CHO-CHOP luciferase reporter, UPR activation, luminescence; percent of tunicamycin response over DMSO baseline. activation, % at 10 µM. actives 0.34% (n = 330,000). AID 449763;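 active = at 10 µM dose, activation of 40% or more, normalized to positive control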;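 also: 100% = tunicamycin at 10 µg/mL and 0% = DMSO alone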
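System: CHO-CHOP luciferase reporter cell line | Buffer or medium: F12 medium containing 10% fetal bovine serum | Doses: One dose, 10 µM in 0.5% DMSO | Times: 6 h compound exposure at 37 °C after overnight seeding | Signal: Luciferase luminescence | Read-out: % activation vs tunicamycin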
CHOP inh = blocks CHOP induction under ER stress; AID 2732; inhibition, % at 10 µM; CHO-K1 CHOP-promoter luciferase, tunicamycin-induced, 15-18 h; actives 3.8% (n = 220,000);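 active = compounds that reduced the stress-induced luciferase reporter signal by more than about 70% of percent inhibition, limit read from the data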;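 also: 0% = tunicamycin plus vehicle and 100% = wells without tunicamycin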
UPR XBP1 confirm = adaptive UPR (XBP1) activation, confirmed; shares compounds with UPR XBP1 act; CHO-XBP1 IRE1-XBP1 luciferase reporter, luminescence; activation, % at 20 µM; actives 63% (n = 1,000);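 active = reporter signal at least 30% of the positive control's activation in two or more of four replicate wells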;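 also: plate controls were DMSO negative control for no effect and tunicamycin 10 µg/mL positive control for full effect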
An asterisk follows results filed as active; / = no result shown. Only a selection was taken, and hits are over-represented in it overall.

SMILES	PvdQ inh	UPR XBP1 act	UPR CHOP act	CHOP inh	UPR XBP1 confirm
CC1(C)C[C@H](O)[C@]2(CO)[C@H](O)C[C@]3(C)C(=CCC4[C@@]5(C)CC[C@H](O)C(C)(C)C5CC[C@]43C)[C@@H]2C1 (some centres undefined)	-12.9	145.8*	38.7	/	73.0*
CCOc1ccc(C(=O)NC(=S)Nc2ccc(NC(=O)CC)cc2)cc1[N+](=O)[O-]	-13.1	0.4	-0.1	-20.2	/
COc1ccccc1OCC(=O)N1CCCC(Nc2ccc(F)c(F)c2)C1 (centres undefined)	-17.5	-1.0	3.2	/	/
NCCc1c(-c2ccccc2)n(-c2ccccc2)c2ccccc12	-5.7	37.5*	4.2	-9.2	83.8*
COc1ccc2oc(-c3ccc(NC(=O)c4ccc(N5CCOCC5)c([N+](=O)[O-])c4)cc3)nc2c1	-4.2	63.6*	3.4	2.4	22.8
COc1cc(CNCCO)cc(Cl)c1OCc1ccc(Cl)cc1Cl	-9.9	62.6*	2.3	95.2*	133.6*
C/C(=C/CCC(C)C1CCC2(C)C3CCC4C(C)(C)C(=O)CCC4(C)C3=CCC12C)C(=O)O (centres undefined)	/	/	/	45.1	/
OCCNNC(=S)NC1CC2C=CC1C2 (centres undefined)	-15.1	-2.6	-0.3	6.8	/
O=c1[nH]c(=O)n(Cc2ccco2)c2c1C(C(F)(F)F)(C(F)(F)F)N=C(CCC1CCCCC1)N2	4.0	42.8*	10.2	40.6	5.5
Cc1cccc(NC(=O)CSc2nnc(CNC(=O)c3ccco3)o2)c1	-8.4	-7.4	2.9	/	/
CNC(=S)NNC(=O)COc1ccccc1C	-10.1	-4.7	-0.6	-21.4	/
C[C@@H]1CN([C@H](C)CO)C(=O)Cc2cc(NS(=O)(=O)c3ccc(Cl)cc3)ccc2O[C@H]1CN(C)Cc1ccc(C(F)(F)F)cc1	-7.7	47.5*	28.2	/	22.4
COc1cccc(-c2sc3ccccc3c2-c2ccc(OCCN(C)C)cc2)c1	-5.6	36.9*	2.7	/	53.5*
O=C(NC(=S)N1CCCCC1)C12CC3CC(CC(C3)C1)C2	-8.2	-0.5	-1.3	47.4	/
O=C(Nc1cc(S(=O)(=O)N2CCOCC2)ccc1Cl)c1cc([N+](=O)[O-])ccc1Cl	-12.4	69.0*	1.1	/	24.1
CC1(C)CC(=O)C(C=Nc2ccc(C(=O)c3ccccc3)cc2N=CC2=C(O)CC(C)(C)CC2=O)=C(O)C1	14.6	179.9*	19.8	52.8	267.9*
CC(=O)N1CCN(C(=O)c2ccc(NS(=O)(=O)c3ccc4c(c3)OCCO4)cc2)CC1	-15.7	-2.7	0.9	/	/
Cc1cc(C(=O)NC(C)CCc2ccccc2)ccc1[N+](=O)[O-] (centres undefined)	-11.2	-1.3	-1.0	/	/
CC1CCN(c2nnc(-c3ccccc3)c3ccccc23)CC1	-7.7	-2.1	1.2	11.8	/
COc1cc(C(=O)Nc2cc(-c3nc4cc(C)ccc4o3)ccc2C)cc(OC)c1OC	-11.8	130.6*	19.0	34.0	95.7*
Cc1nc(Nc2nc(-c3ccccc3)cc(=O)[nH]2)nc2ccccc12	-4.5	84.1*	3.1	/	131.7*
O=C(COC(=O)/C=C/c1ccc(C(F)(F)F)cc1)NC(=O)NCc1ccco1	4.1	-4.9	-1.8	/	/
CCOC(=O)c1ccc(N2C(=O)C(CC(N)=O)N(NC(=O)c3cccc(F)c3)C2=S)cc1 (centres undefined)	18.5	-2.3	-0.1	/	/
O=c1cc(N2CCN(Cc3ccccc3)CC2)[nH]c(=O)n1-c1ccc(Br)cc1	-3.1	1.7	-1.6	36.5	/
CC1=NN(c2ccccc2)C(=O)/C1=C\c1cn(-c2ccccc2)nc1C	-7.6	-2.6	0.0	-1.3	/
SMILES	PvdQ inh	UPR XBP1 act	UPR CHOP act	CHOP inh	UPR XBP1 confirm
COc1cc(CNc2ccc3[nH]c(=O)[nH]c3c2)ccc1OCc1ccccc1F	-3.4	0.9	13.8	/	/
CC(=NCC1CCCO1)C1=C(O)CC(C)(C)CC1=O (centres undefined)	-7.4	-2.4	1.7	9.0	/
CC(=O)O[C@H]1[C@@H](O)[C@H](O)[C@H](Oc2c(O)c(C)c3c4c2[C@@H](C)CC[C@@H]4[C@@H](C)C[C@H]3C=C(C)C)O[C@H]1C	-7.3	46.8*	5.3	/	20.6
ClC(Cl)(Cl)c1nc2ccccc2n2nncc12	-12.3	30.9*	-1.1	/	21.7
CCNc1nc(NCC)nc(Oc2ccc(OCc3ccccc3)nn2)n1	/	-1.8	0.0	6.0	/
CC(C)C(=O)N(c1cc2sc(=O)oc2c2ccccc12)S(=O)(=O)c1cccs1	-5.2	48.0*	24.1	69.4	49.0*
CC(=O)c1ccc(CCCCc2ccc(C(C)=O)cc2)cc1	-17.2	/	/	/	/
S=C(Nc1ccc(Oc2ccccc2)cc1)NC1CCCCCC1	-7.1	/	/	36.8	/
Cc1ccc2c(c1)C(c1ccncc1)=NNC(c1ccc(F)cc1)=N2	10.6	-0.1	2.0	1.9	/
Cc1ccc(-n2c(C)nc3c(cnn3-c3ccc(F)cc3)c2=O)cc1	-16.3	-2.4	7.5	47.6	/
Cc1c(-c2ccc(/C=N/NC(=O)C(=O)Nc3ccccc3F)o2)cccc1[N+](=O)[O-]	/	73.0*	18.0	-9.2	7.3
O=C(Nc1ccc(SC(F)F)cc1)c1cc(-c2ccncc2)nc2ccccc12	-12.2	63.5*	8.4	/	48.2*
Cc1ccc(SC(=O)COc2ccccc2C)cc1	-7.5	49.3*	3.8	74.9*	16.6
COc1ccc(-c2sc3ccccc3c2-c2ccc(OCCN3CCCCC3)cc2)cc1	-8.4	9.8	2.9	/	/
FC(F)(F)c1cccc(NC(=S)NC2CCCC2)c1	8.6	1.3	0.3	10.9	/
Cc1ccc(NS(=O)(=O)c2cc([N+](=O)[O-])ccc2N/N=C/c2sc(N3CCOCC3)nc2-c2ccccc2)c(C)c1	-12.9	35.8*	31.4	60.7	31.4*
C#CCOCCOCCOCCNc1nc(N2CCN(C(=O)CCCCCCCCCCNC(=O)[C@H](CCCCN)n3cc(C[C@@H](C)CC)nn3)CC2)nc(N2CCN(C(=O)CCCCCCCCCCNC(=O)[C@@H]([C@H](C)O)n3cc(C)nn3)CC2)n1	-19.8	40.4*	28.8	/	1.1
CCCn1c(SCC(=O)NC2CCC(C)CC2)n[nH]c1=O (centres undefined)	-16.4	1.0	-3.1	/	/
Cc1nc2c(N=Nc3ccccc3F)c(N)nn2c(N)c1C#N	-5.5	44.3*	15.1	2.2	21.2
CCOc1ccc(C(CCc2ccccc2)NC(=O)c2ccccc2F)cc1OCC (centres undefined)	-4.7	-1.7	0.8	18.1	/
Cc1ccc2c(=O)[nH]c(Nc3nc(C)cc(-c4ccccc4)n3)nc2c1	-11.7	32.8*	8.1	42.5	42.7*

Screens deposited in PubChem BioAssay by several laboratories.
